High-throughput results as filed in PubChem.
Only some compounds are listed: those with a hit (about 2.3% of all), similar ones and a draw of the others.
TRPC4 agonist: activators of mouse TRPC4 channel, primary screen, Fluo4 calcium, HEK293 TRPC4beta/mu-opioid cells; AID 2237, 2010; Short transient receptor potential channel 4 (Mus musculus), Q9QUQ5; 0.49% of 310,000 active; Fluo4 calcium fluorescence; hits give high values; B-score at 10 µM;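 active means B-score above 5 SD of library B-scores, and initial fluorescence ratio not above library mean plus 5 SD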;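 further: positive B-score marks a calcium rise read as TRPC4 activation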
Target sequence (Q9QUQ5 whole entry, looked up): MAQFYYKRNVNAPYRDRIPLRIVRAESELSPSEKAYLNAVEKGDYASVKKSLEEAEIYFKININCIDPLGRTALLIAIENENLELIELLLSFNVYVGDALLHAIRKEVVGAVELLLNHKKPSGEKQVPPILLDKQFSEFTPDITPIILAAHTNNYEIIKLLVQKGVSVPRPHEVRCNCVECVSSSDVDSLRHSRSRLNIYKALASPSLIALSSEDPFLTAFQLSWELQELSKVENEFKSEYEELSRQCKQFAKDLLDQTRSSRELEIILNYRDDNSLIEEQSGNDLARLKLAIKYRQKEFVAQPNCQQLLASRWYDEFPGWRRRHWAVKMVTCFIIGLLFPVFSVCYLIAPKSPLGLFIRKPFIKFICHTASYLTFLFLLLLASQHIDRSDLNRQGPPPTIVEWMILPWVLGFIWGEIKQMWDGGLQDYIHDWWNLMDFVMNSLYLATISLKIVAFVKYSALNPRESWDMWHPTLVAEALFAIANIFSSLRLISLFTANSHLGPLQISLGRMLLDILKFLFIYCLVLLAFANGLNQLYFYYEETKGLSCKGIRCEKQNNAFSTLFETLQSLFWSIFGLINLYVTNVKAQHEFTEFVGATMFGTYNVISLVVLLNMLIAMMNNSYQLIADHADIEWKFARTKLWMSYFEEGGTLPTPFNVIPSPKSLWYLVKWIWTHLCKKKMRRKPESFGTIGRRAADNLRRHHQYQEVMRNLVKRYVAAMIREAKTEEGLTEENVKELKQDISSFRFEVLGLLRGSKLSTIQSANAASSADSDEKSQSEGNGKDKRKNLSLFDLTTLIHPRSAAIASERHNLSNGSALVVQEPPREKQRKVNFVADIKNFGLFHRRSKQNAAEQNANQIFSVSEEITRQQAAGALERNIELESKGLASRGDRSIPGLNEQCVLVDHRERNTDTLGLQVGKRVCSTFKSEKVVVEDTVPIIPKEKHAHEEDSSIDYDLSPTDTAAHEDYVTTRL
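System: HEK293 cells stably co-expressing mouse TRPC4beta and mu-opioid receptor; Schedule: Fluo4 dye loading 45 min at room temperature, 110 s recording; Detection: Fluo4 fluorescence, kinetic; Evaluation: B-scored integrated calcium fluorescence ratio; Controls: buffer (low) and maximal DAMGO (high).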
TRPC4 block: inhibitors of mouse TRPC4 channel, primary screen, Fluo4 calcium, HEK293 TRPC4beta/mu-opioid cells; Short transient receptor potential channel 4 (Mus musculus), Q9QUQ5; DAMGO-evoked Fluo4 calcium flux; hits give low values; B-score at 10 µM; 0.39% of 300,000 active;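 active means B-score over 3 SD under the library average, no early fluorescence shift, positive overall ratio signal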
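Assay system: TRPC4beta/mu-opioid receptor HEK293 cell line; compound dosing: single concentration per test compound; detection: Fluo4 Ca2+ flux fluorescence; evaluation: per-well B score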
TRPC6 activator: mouse TRPC6 channel activators, primary screen, cell-based, HEK293, membrane potential dye; HEK293-TRPC6 membrane potential dye fluorescence; hits give high values; B-score at 10 µM; 0.13% of 310,000 active;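 active means B-score of the integrated fluorescence ratio above library mean plus 3 SD, and starting fluorescence ratio within library mean plus 5 SD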;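 further: higher score means more depolarization so channel activation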
TRPC4 PAM: positive allosteric modulators of TRPC4, primary screen, cell-based, mouse TRPC4beta, HEK293 mu-opioid, Fluo-4 calcium | Short transient receptor potential channel 4 (Mus musculus), Q9QUQ5 | DAMGO EC20, Fluo-4 Ca2+ flux; hits give high values | B-score at 10 µM | 0.42% of 310,000 active | AID 2227, 2009;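 active means B-score of calcium response area above 5 SD of library B-scores, with initial fluorescence ratio within 5 SD of library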;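 further: B-score of integrated fluorescence ratio over time as area under calcium response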
TRPC6 inh: mouse TRPC6 channel inhibitors, primary screen, cell-based, HEK293, membrane potential dye | ACh-evoked depolarization; hits give low values | 1.1% of 310,000 active | B-score at 10 µM | Short transient receptor potential channel 6 (Mus musculus), Q61143 | AID 2553, 2010;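 active means B-score under library mean minus 3 SD, initial fluorescence not abnormally high, positive integrated signal ratio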;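 further: B-score derived from integrated fluorescence ratio over the kinetic read; more negative B-score means stronger inhibition of depolarization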
Numbers without * were called inactive; i = inactive.

SMILES | TRPC4 agonist | TRPC4 block | TRPC6 activator | TRPC4 PAM | TRPC6 inh
Cc1onc(-c2ccccc2)c1C(=O)NNC(=S)NC(=O)c1ccc(Br)cc1 | 250* | i | i | i | i
COc1ccc(-c2nc(CS(=O)CC(=O)NCCCN3CC(C)CC(C)C3)c(C)o2)cc1OC (configuration not stated) | 104* | i | i | i | i
N#Cc1c(NC(=O)c2ccccc2)sc2c1CCCCC2 | i | i | i | i | i
CC(=O)Oc1ccc(/C=C(\NC(=O)c2ccco2)C(=O)NCc2ccccc2)cc1 | i | -7* | i | i | i
COc1ccc(-c2c(NC(=O)c3ccco3)n(-c3ccccc3)nc(C)c2=O)cc1 | i | i | i | i | i
O=c1cc(N2CCCCC2)c(-c2ccccc2)nn1Cc1ccccc1Cl | i | i | i | 14* | i
Cc1ccc(-c2nc3ccccc3nc2NN)cc1 | i | i | i | i | i
CCC1CCCCN1CCN1C(=O)C2C(C(=O)Nc3ccc(OC)cc3)C3C=CC2(O3)C1C(=O)NC1CCCCC1 (configuration not stated) | i | -6* | i | i | i
O=C(COC(=O)c1ccc(O)cc1)Nc1ccc(Cl)cc1 | i | i | i | i | i
CC1(C)CC(=O)c2cnc(NC3CC3)nc2C1 | i | i | i | i | i
Cc1cc(CN2CCCC(CO)(Cc3cccc(Cl)c3)C2)n[nH]1 (configuration not stated) | i | i | i | i | i
CCS(=O)(=O)c1nc(S(=O)(=O)c2ccc(C)cc2)c(N2CCC(C)CC2)s1 | i | i | i | i | i
Cn1c(C(=O)NCCN2CCOCC2)cc2c(=O)n3ccccc3nc21 | i | i | i | i | i
O=C(O)c1ccc(N/N=C/c2ccc(C(F)(F)F)cc2)cc1 | i | -5* | i | i | i
Cc1nc(-c2cccc(C(F)(F)F)c2)sc1C(=O)O | i | -6* | i | i | i
COc1ccccc1N(C(=O)c1snc(C(N)=O)c1N)C(C(=O)NC1CCCC1)c1ccc2ncccc2c1 (configuration not stated) | i | -6* | i | i | i
O=C(CN1CCCCC1)Nc1ccccc1Oc1ccccc1 | i | -5* | i | i | i
COc1ccc(S(=O)Cc2ccc(C(=O)NCc3cccc(OC)c3)o2)cc1 (configuration not stated) | i | i | i | i | i
COC(=O)[C@@H](NC(=O)c1ccc2c(c1)S(=O)(=O)c1ccccc1C2=O)C(C)C | i | i | i | i | i
O=C(COC(=O)c1ccccc1C(=O)N1CCN(c2ccccc2)CC1)Nc1ccc(F)cc1 | i | i | i | 17* | i
Cc1ccc[n+](Cc2ccc([N+](=O)[O-])cc2)c1 | i | i | i | i | i
Cc1ccc(-c2cc(-c3ccccc3)nc(NN)n2)cc1 | i | i | i | 12* | i
CCN(CC)CCNC(=O)Cn1nc(Cc2ccccc2)c2ccccc2c1=O | i | i | i | i | i
CC(C)c1ccc(NC(=O)c2ccc(NS(C)(=O)=O)cc2)cc1 | i | i | i | i | i
CC(=NCCN1CCN(C(C)=C2C(=O)c3ccccc3C2=O)CC1)C1=C(O)CC(C)(C)CC1=O | i | i | i | 14* | i
SMILES | TRPC4 agonist | TRPC4 block | TRPC6 activator | TRPC4 PAM | TRPC6 inh
CCOc1ccc(CN(C)CC(=O)NNC(=O)c2ccc(Cl)cc2)cc1OC | i | i | i | 17* | i
CSCCNC(=O)c1ccc(OC2CCN(CCc3ccccc3)CC2)cc1 | i | -6* | i | i | i
COc1ccc(-c2cc3nc(C)cc(-c4ccc(OC)cc4)n3n2)cc1 | i | i | i | i | i
OC1(c2ccc(F)cc2)CN(c2ccccc2)C2=[N+]1CCS2 (configuration not stated) | i | -6* | i | i | i
CCC(C)(C)NC(=O)CN(C(=O)CCC(=O)Nc1nccs1)c1ccccc1C | i | i | i | i | i
Cc1c(C(=O)N2CCCC2)c(S(=O)(=O)Nc2cccc(Br)c2)c(C)n1C | i | i | i | i | i
Cc1cccc(NC(=S)NCC(c2cccnc2)N(C)C)c1C (configuration not stated) | 101* | i | i | i | i
Cc1ccc(C)c(OCCCCCn2ccnc2)c1 | 169* | i | i | i | i
CCOC(=O)C1CCN(C2CCN(C(=O)c3oc4c(C)c(C)ccc4c3C)CC2)CC1 | i | -6* | i | i | i
COc1ccccc1N1CCN(CCCNC(=O)Nc2ccccc2)CC1 | i | -6* | i | i | i
c1ccc(CC2CCCNC2)cc1 (configuration not stated) | 90* | i | i | i | i
COc1cccc(CN2CCN(C(=O)c3cccc(OC)c3)CC2)c1 | i | i | i | i | i
Fc1ccc(-n2cc(CNCCc3ccncc3)c(-c3ccccc3Cl)n2)cc1 | i | -6* | i | i | i
CCN(CC)C(=O)CCc1nnc(CCc2c[nH]c3ccccc23)o1 | i | i | i | i | i
O=S(=O)(c1ccccc1)c1nnn2c1nc(NC1CCN(Cc3ccccc3)CC1)c1ccccc12 | i | i | i | i | i
Cc1ccccc1OCC(=O)Nc1cc(S(=O)(=O)N2CCCCC2)ccc1N1CCN(C)CC1 | 84* | i | i | i | i
COC(=O)C1=C(COc2ccccc2)NC(=O)NC1c1ccc2ccccc2c1 (configuration not stated) | 45* | i | i | i | i
CCCCCCCCC[n+]1cccc2c3ccccc3ccc21 | i | i | i | i | -5.7*
COc1ccc2oc(C(=O)NC3(C)CCS(=O)(=O)C3)c(C)c2c1 (configuration not stated) | i | i | i | i | i
CCCCN(C)CCCNC(=O)CS(=O)Cc1nc(-c2ccc(OC)c(OC)c2)oc1C (configuration not stated) | i | i | i | i | i
CC(C)CCn1c(=O)c2ccccc2n2c(CCC(=O)NC3CCN(Cc4ccccc4)CC3)nnc12 | i | i | i | i | i
Cc1c(S(=O)(=O)NC2CCCCCC2)c(=O)n(C)c(=O)n1C | i | i | i | i | i
